hIAP inh = human IAP inhibition; P09923; purified IAP, CDP-Star luminescence, 30 min; inhibition, % at 10 µM; 0.12% of 330,000 active;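 active = inhibition reaching a set limit with compound at 10 µM in the primary screen, cut at about 35% in these data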
Target sequence (P09923 whole entry, looked up): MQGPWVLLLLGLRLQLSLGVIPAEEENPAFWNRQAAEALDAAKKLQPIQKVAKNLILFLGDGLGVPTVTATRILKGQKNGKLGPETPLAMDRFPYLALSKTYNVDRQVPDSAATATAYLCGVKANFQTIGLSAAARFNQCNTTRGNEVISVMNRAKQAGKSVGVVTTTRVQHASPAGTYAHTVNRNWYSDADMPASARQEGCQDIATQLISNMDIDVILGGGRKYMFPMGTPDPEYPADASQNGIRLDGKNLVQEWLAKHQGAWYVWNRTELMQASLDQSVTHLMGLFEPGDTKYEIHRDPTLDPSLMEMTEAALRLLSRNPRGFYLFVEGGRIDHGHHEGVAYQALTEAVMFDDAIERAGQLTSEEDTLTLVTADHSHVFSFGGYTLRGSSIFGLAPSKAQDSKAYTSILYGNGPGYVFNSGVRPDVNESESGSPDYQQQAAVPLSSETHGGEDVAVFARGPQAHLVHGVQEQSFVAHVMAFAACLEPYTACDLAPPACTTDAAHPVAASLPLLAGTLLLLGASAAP
mIAP block = blocks mouse intestinal alkaline phosphatase; purified mouse IAP, CDP-Star luminescence, 30 min; inhibition, % at 10 µM; 0.2% of 330,000 active;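 active = inhibition of at least 40% at 10 µM in the primary screen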
bIAP activator = intestinal alkaline phosphatase (bovine) activation; purified bovine IAP, CDP-star luminescence, 30 min; active compounds read high; fold of DMSO-control signal, blank-subtracted; activation factor at 20 µM; 0.17% of 200,000 active; AID 1016;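 active = activation factor of 2 or more at 20 µM, a signal rise over negative controls twice the positive control's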
hIAP act = increases human intestinal alkaline phosphatase activity; P09923; purified human IAP, CDP-Star luminescence, 30 min; active compounds read high; 1 = vehicle-only enzyme, 0 = enzyme-free background; activation factor at 10 µM; 0.16% of 330,000 active; AID 2524;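 active = activation factor of the enzyme at least 2-fold when tested at 20 µM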
bIAP inhibitor = intestinal alkaline phosphatase (bovine) inhibition. inhibition, % at 20 µM. AID 1019. 190,000 tested, under 10 active. purified bovine IAP, CDP-star luminescence, 30 min;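 active = over 50% inhibition of intestinal alkaline phosphatase at 20 µM in the single-dose screen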
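Assay system: bovine IAP enzyme; medium: DEA buffer 100 mM, pH 9.8, with MgCl2 1.0 mM, ZnCl2 0.02 mM; doses: 20 µM single dose; incubation: enzyme reaction for 30 min at room temperature; detection: CDP-star luminescence signal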
mIAP act = mouse IAP activation; AID 2805; activation factor at 10 µM; muIAP, CDP-Star luminescence, 30 min; active compounds read high; 1 = vehicle-only enzyme signal, 0 = enzyme-free wells; 0.24% of 330,000 active;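 active = activation factor of at least 2 at 20 µM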
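Assay system: mouse IAP enzyme; Reagent: CDP-Star chemiluminescent phosphatase substrate; Compound: DMSO-dissolved test compounds; Incubation: 30 min, room temperature; Technique: luminescence from enzymatic CDP-Star hydrolysis; Controls: DMSO-only wells and no-enzyme negative control.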
Of the large screens only hits and unclear results are named; the others gave an inactive call. A selection: hits, their analogues and other compounds. The true share with any hit is near 0.77%.

CC(C)(C)OC(=O)NN1CC(=O)N2Cc3[nH]c4ccccc4c3C[C@H]2C1=O	none (no result: bIAP activator, bIAP inhibitor)
CCCN1C2CCCC1CC(NC(=S)Nc1cccc(C)c1)C2 (configuration not stated)	none
Cc1nc2cc(Cl)ccc2c(=O)n1Cc1ccncc1	none (no result: bIAP activator, bIAP inhibitor)
CCc1ccccc1NC(=S)NC1CC2CCCC(C1)N2Cc1cccs1 (configuration not stated)	mIAP act 2.4
COc1cccc(OCC(=O)NNC(=O)c2cccs2)c1	mIAP block 40.6
O=C(CCC1CCCC1)Nc1nnc(-c2ccc3c(c2)OCO3)s1	none
CCO[C@@H]1OC(C(N)=O)=C[C@H](C2CCCCC2)[C@H]1CCCO	mIAP block 45.0 (no result: bIAP activator, bIAP inhibitor)
Oc1ccc(N=C/C=C/c2cccc(Br)c2)cc1-c1nc2ccccc2s1	none
CC(C)OC(=O)/C(C#N)=C/c1ccc(-c2ccc(SC(F)F)cc2)o1	none
CCN(CC)C(=O)[C@H]1CC(CC(=O)NCC23CC4CC(CC(C4)C2)C3)C(=O)N2CCc3c([nH]c4ccc(OC)cc34)[C@]12C (some centres not stated)	none (no result: hIAP inh, bIAP activator, hIAP act, bIAP inhibitor)
COc1ccc(C(C)NC(=S)NCc2ccc(F)cc2)cc1OC (configuration not stated)	none (no result: bIAP activator, bIAP inhibitor)
Cc1ccc(N2C(=O)CS/C2=C(\C(Cl)=C(Cl)Cl)[N+](=O)[O-])cc1	mIAP block 41.9
c1ccc(-c2c(-c3ccccc3)n(Cc3ccco3)c3ncnc(NCCCn4ccnc4)c23)cc1	bIAP activator 49
Cc1nn(CC(=O)NC(=O)c2ccccc2)c(C)c1[N+](=O)[O-]	none (no result: bIAP activator, bIAP inhibitor)
O=C(NCc1ccccc1)NC1(C(=O)N2CCN(c3ccccc3)CC2)CCCCC1	bIAP activator 2.1, mIAP act 2.3
CCC(NC(=S)NCc1ccc(F)cc1)c1ccc(C(C)C)cc1 (configuration not stated)	mIAP act 4.15 (no result: bIAP activator, bIAP inhibitor)
COc1ccc(CCNC(=O)c2cc(-c3ccccc3)c(N3CCOCC3)s2)cc1OC	mIAP act 2.2 (no result: bIAP activator, bIAP inhibitor)
Cc1noc(C)c1COC(=O)c1ccc(-c2nc3ccccc3s2)s1	mIAP block 42
CCOc1ccc(N2C(=O)CC(NC3CCN(C(=O)c4cccs4)CC3)C2=O)cc1 (configuration not stated)	none (no result: bIAP activator, bIAP inhibitor)
O=C(CSc1n[nH]c(-c2ccncc2)n1)Nc1ccccc1Cl	none (no result: bIAP activator, bIAP inhibitor)
COc1cccc(C2(c3cccc(OC)c3)CC2C(=O)Nc2cccc3ccccc23)c1 (configuration not stated)	none
O=C(Nc1cccc([N+](=O)[O-])c1)c1ccc(N2CCCC2=O)cc1	none
Cc1cccc(NC(=O)C2C(c3ccccc3)C2(Cl)Cl)c1 (configuration not stated)	mIAP act 2.5
COc1cc(/C=C2\SC(=S)N(NC(=O)c3ccccc3O)C2=O)ccc1O	none (no result: bIAP activator, bIAP inhibitor)
Cc1ccc(SCCNC(=S)Nc2cc(C)cc(C)c2)cc1	mIAP act 3.3
Cc1cc(SCC(=O)N/N=C/c2ccc(O)c(O)c2)c(C)cc1Br	none
CC(=O)N1CCN(S(=O)(=O)c2cccc(C(=O)NNC(=O)COc3ccc(F)cc3)c2)CC1	none (no result: bIAP activator, bIAP inhibitor)
Cc1ccccc1-c1cc(C(=O)NCc2cccc(Br)c2)n(CC2CC(c3cccnc3)=NO2)n1 (configuration not stated)	mIAP act 2 (no result: bIAP activator, bIAP inhibitor)
CCOC(=O)c1cccc(NC(=O)Nc2ccc(OCC)cc2)c1	mIAP act 2.9
S=C(Nc1ccc(Cl)cc1)NC1CC2CCCC(C1)N2C1CCCC1 (configuration not stated)	none
Nc1c(C(=O)N/N=C/c2cccnc2)oc2nc(-c3ccccc3)cc(-c3ccco3)c12	none (no result: bIAP activator, bIAP inhibitor)

Screening results deposited in PubChem by Sanford-Burnham Center for Chemical Genomics.
